Laboratory results taken from PubChem BioAssay.
Active and inactive are the calls of the source.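 Rule for the calls, unless noted: active = viability at or below 30% in both replicate assays; inconclusive = viability at or below 30% in just one of the two assays; inactive = the rest.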

Assays:
[1] = reduced viability of SK-BR-3 breast cancer cells – cell-based, 24 h, human, pilot screen (AID 572;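 active = viability at or below 10% of carrier control in both of two separate runs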;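 note: compound exposure lasted between 18 and 24 h rather than exactly 24 h; 100% = carrier-treated control wells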); settings: SK-BR-3 viability, CellTiter-Glo luminescence, at 10 µM, stronger effect = lower value
[2] = HUVEC growth inhibition – cell-based, human, primary screen (AID 575); settings: HUVEC proliferation, CellTiter-Glo luminescence, 72 h; at 10 µM; stronger effect = lower value;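 note: 100% = median of untreated cell wells with 0.1% DMSO on each plate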
How it was run: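 Assay system: Primary human umbilical vein endothelial cells | Quantity: 1250 cells per well | Medium: Supplemented EBM, 2% fetal bovine serum | Detection: CellTiter-Glo luminescence measuring cellular ATP | Read-out: % viability vs DMSO wells | Plate: Collagen-coated 384-well format | Times: 72 h exposure, 37 °C, 5% CO2, 30 min RT equilibration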

[3] = H69AR cell proliferation blockers – human, duplicate replicates, primary screen (AID 580;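 active = viability at or under a set limit in both replicates, limit being median viability minus 3 SD, cut at about 48% in these data, passing the limit was not always enough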;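 note: 100% = mean luminescence of untreated wells and 0% = no signal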); settings: H69AR lung tumor cells viability, ATP luminescence, 72 h; at 10 µM; stronger effect = lower value
[4] = MRP1 drug-resistance reversers in H69AR cells – cell-based, doxorubicin co-treatment, pilot screen (AID 601;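 active = viability loss from added drug above about 55%, and viability with drug at most 40%, in both replicates, limit read from the data, passing the limit was not always enough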); settings: CellTiter-Glo, 72 h, at 10 µM; for differential viability (reversal): stronger effect = higher value
[5] = yeast transport mutant growth inhibition pilot in 384-well plates, post-Golgi transport modulator project (AID 636; in the data active = inhibition above about 31%); settings: absorbance 615 nm, about 18 h, stronger effect = higher value
[6] = growth suppression of yeast trafficking mutant, preliminary HTS, modulators of trafficking downstream of Golgi apparatus project, 1536-format plate, OD 615 nm (AID 637; in the data active = inhibition above about 30%); settings: yeast transport mutant growth, absorbance 615 nm, 18 h; stronger effect = higher value
[7] = H69AR cells + 2 uM doxorubicin, measured here: viability with 2 uM doxorubicin, stronger effect = lower value
[8] = H69AR cells, compound alone cytotoxicity

SMILES | viability [1] | viability [2] | viability [3] | differential viability (reversal) ([4]; H69AR cells + 2 uM doxorubicin) | viability [4, 7] | viability [4, 8] | inhibition [5] | inhibition [6]
CNC(=O)NCCN1CCCC1=O | 110% (inactive) | 112% (inactive) | 102% (inactive) | 14.5% (inactive) | 87.5% | 102% | -5% (inactive) | -3.09% (inactive)
CCn1c(SCC(=O)Nc2ccc3c(c2)OCO3)nnc1-c1cnccn1 | 89% (inactive) | 93.1% (inactive) | 95.4% (inactive) | 5.74% (inactive) | 89.7% | 95.4% | -5.62% (inactive) | -0.73% (inactive)
Clc1cccc(-c2nnc3sc(-c4ccccc4)nn23)c1 | 86% (inactive) | 124% (inactive) | 89.5% (inactive) | -3.02% (inactive) | 92.6% | 89.5% | -0.27% (inactive) | -4% (inactive)
CCc1nnc(SCc2cn3c(C)cc(C)nc3n2)n1N | 96% (inactive) | 96.5% (inactive) | 108% (inactive) | 15.7% (inactive) | 92.2% | 108% | -1.89% (inactive) | -4.91% (inactive)
O=C(COC(=O)CCC1CCCC1)Nc1ccc(Cl)cn1 | 107% (inactive) | 101% (inactive) | 98.6% (inactive) | 5.36% (inactive) | 93.2% | 98.6% | 0% (inactive) | -1.45% (inactive)
Cc1[nH]c(C(=O)N2CCCCC2)c(C)c1C(=O)NC1CCCCC1 | 88% (inactive) | 92.4% (inactive) | 103% (inactive) | 18.4% (inactive) | 84.4% | 103% | 1.43% (inactive) | 0.66% (inactive)
CCOC(=O)C1CCN(c2cc(C)nc3cc(-c4cccc(F)c4)nn23)CC1 | 86% (inactive) | 105% (inactive) | 90.4% (inactive) | 7.95% (inactive) | 82.4% | 90.4% | -3.78% (inactive) | -6.91% (inactive)
CCOC(=O)N1CCN(C(=O)c2ccc3c(=O)n(Cc4ccc(OC)cc4)c(=S)[nH]c3c2)CC1 | 99% (inactive) | 64.6% (inactive) | 72.5% (inactive) | 47.4% (inactive) | 25.1% | 72.5% | -0.13% (inactive) | -5.08% (inactive)
CN1CCN(C2=Nc3ccccc3Oc3ccc(Cl)cc32)CC1 | 80% (inactive) | 59.7% (inactive) | 73.6% (inactive) | 48.3% (inactive) | 25.3% | 73.6% | -3.38% (inactive) | -1.83% (inactive)
Cn1c(CN2CCCCC2)nc2cc(NC(=O)c3ccccc3)ccc21 | 54% (inactive) | 102% (inactive) | 88.5% (inactive) | -5.74% (inactive) | 94.2% | 88.5% | -7.53% (inactive) | -3.09% (inactive)
COc1ccc(C2/C(=C(/O)c3ccc(OC(C)C)cc3)C(=O)C(=O)N2CCCN2CCOCC2)cc1 (centres undefined) | 112% (inactive) | 97.7% (inactive) | 92.4% (inactive) | -12.4% (inactive) | 105% | 92.4% | -5.21% (inactive) | -1.09% (inactive)
[O-][n+]1onc2c1CCc1nnc(-c3ccccc3)cc1-2 | 93.5% (inactive) | 113% (inactive) | 76.2% (inactive) | 43.7% (inactive) | 32.6% | 76.2% | -1.18% (inactive) | 8.03% (inactive)
O=C(COc1ccccc1Cl)NCCCN1CCOCC1 | 98% (inactive) | 86.9% (inactive) | 91.3% (inactive) | -0.6% (inactive) | 91.9% | 91.3% | 3.15% (inactive) | -2.74% (inactive)
CCN1C(=O)C2(C(C#N)=C(N)Oc3n[nH]c(C(C)C)c32)c2ccccc21 (centres undefined) | 113% (inactive) | 103% (inactive) | 89.2% (inactive) | -1.03% (inactive) | 90.2% | 89.2% | -8.9% (inactive) | -0.81% (inactive)
CCN(CCCc1ccccc1)CCCc1ccccc1 | 76% (inactive) | 77.6% (inactive) | 78.6% (inactive) | -12.7% (inactive) | 91.2% | 78.6% | 2.34% (inactive) | 15% (inactive)
COc1ccc(C(=O)NCCC(C)C)cc1S(=O)(=O)N1CCOCC1 | 98% (inactive) | 98.8% (inactive) | 102% (inactive) | 7.34% (inactive) | 94.2% | 102% | -9.86% (inactive) | 2.73% (inactive)
COc1cc(C(=O)NCC(=O)OCC(=O)c2ccc[nH]2)cc(OC)c1OC | 76% (inactive) | 101% (inactive) | 91.5% (inactive) | -3.86% (inactive) | 95.3% | 91.5% | -4.38% (inactive) | -0.55% (inactive)

SMILES | viability [1] | viability [2] | viability [3] | differential viability (reversal) ([4]; H69AR cells + 2 uM doxorubicin) | viability [4, 7] | viability [4, 8] | inhibition [5] | inhibition [6]
O=C(NO)c1ccccc1O | 109% (inactive) | 86.7% (inactive) | 105% (inactive) | 23.1% (inactive) | 81.8% | 105% | -1.95% (inactive) | 6.83% (inactive)
COc1ccccc1NC(=O)Cc1noc(CSc2cc(C)c3ccccc3n2)n1 | 104% (inactive) | 89.5% (inactive) | 92.5% (inactive) | 11.8% (inactive) | 80.7% | 92.5% | -4.59% (inactive) | 1.64% (inactive)
C=CCc1ccccc1OCC(O)CN1CCN(Cc2ccc3c(c2)OCO3)CC1 (centres undefined) | 101% (inactive) | 73.8% (inactive) | 70.1% (inactive) | -5.96% (inactive) | 76% | 70.1% | 59.1% (active) | 58.4% (active)
O=C(O)c1ccc(CSc2ncn[nH]2)cc1 | 107% (inactive) | 105% (inactive) | 94.4% (inactive) | -6.27% (inactive) | 101% | 94.4% | -6.16% (inactive) | 0.55% (inactive)
CCCCOc1ccccc1C1C(C(N)=O)=C(C)Nc2nnnn21 (centres undefined) | 110% (inactive) | 98.3% (inactive) | 93.3% (inactive) | 6.69% (inactive) | 86.6% | 93.3% | -3.9% (inactive) | 0.82% (inactive)
CC(=O)Nc1nnc(S(N)(=O)=O)s1 | 95% (inactive) | 88.7% (inactive) | 109% (inactive) | 24.6% (inactive) | 84.6% | 109% | -1.82% (inactive) | 3.33% (inactive)
O=C(CN1C(=O)c2ccccc2C1=O)Nc1ccc(S(=O)(=O)NCC2CCCO2)cc1 (centres undefined) | 89% (inactive) | 107% (inactive) | 96.4% (inactive) | -14.1% (inactive) | 110% | 96.4% | -7.4% (inactive) | -4.91% (inactive)
CCOC(=O)C(C)C1(O)c2ccccc2-c2ncccc21 (centres undefined) | 91% (inactive) | 98.6% (inactive) | 102% (inactive) | 13% (inactive) | 88.6% | 102% | -5.81% (inactive) | 1.27% (inactive)
CC(=O)N1CCc2cc(S(=O)(=O)NCCC(=O)Nc3cc(C)cc(C)c3)ccc21 | 95% (inactive) | 104% (inactive) | 95.6% (inactive) | 0.35% (inactive) | 95.3% | 95.6% | -4.93% (inactive) | -4% (inactive)
Cc1ccc(-n2ncc3c(=O)n(CC(=O)NCc4ccco4)cnc32)cc1 | 105% (inactive) | 76.5% (inactive) | 81.3% (inactive) | -12.3% (inactive) | 93.6% | 81.3% | 1.92% (inactive) | 1.77% (inactive)
COc1ccc(-c2nnc(SC(C)C(=O)Nc3nccs3)n2-c2ccccc2)cc1OC (centres undefined) | 105% (inactive) | 83.5% (inactive) | 86.8% (inactive) | -0.545% (inactive) | 87.4% | 86.8% | -0.96% (inactive) | 3.87% (inactive)
Cn1c2c(c(=O)n(C)c1=O)C(NC(=O)C(C)(C)C)(C(F)(F)F)C(=O)N2 (centres undefined) | 105% (inactive) | 98.7% (inactive) | 90.3% (inactive) | 9.01% (inactive) | 81.3% | 90.3% | -6.62% (inactive) | -1.82% (inactive)
O=C(Nc1ccc(Cl)cc1C(=O)O)c1ccc2c(c1)C(=O)N(Cc1ccco1)C2=O | 72% (inactive) | 86.6% (inactive) | 93.3% (inactive) | 8.62% (inactive) | 84.7% | 93.3% | -8.49% (inactive) | 0.48% (inactive)
Cc1nc(-c2coc3cc(OCC(=O)O)ccc3c2=O)cs1 | 93% (inactive) | 107% (inactive) | 90.5% (inactive) | 1.5% (inactive) | 89% | 90.5% | -5.14% (inactive) | -7.64% (inactive)
O=C(c1ccc(S(=O)(=O)N2CCC(c3nc4ccccc4s3)CC2)cc1)N1CCOCC1 | 97% (inactive) | 100% (inactive) | 71.4% (inactive) | -28.7% (inactive) | 100% | 71.4% | -5.34% (inactive) | 3.64% (inactive)
CCOc1cc(C2C(C#N)=C(N)Oc3n[nH]c(CC)c32)ccc1OCCN1CCOCC1 (centres undefined) | 87% (inactive) | 95.6% (inactive) | 110% (inactive) | 11% (inactive) | 99% | 110% | 0.27% (inactive) | 0.32% (inactive)
